We go through 21 compounds from ChEMBL document CHEMBL1123007, “New antiarrhythmic agents. N-aryl-8-pyrrolizidinealkanamides” (J Med Chem, 1985).

Calls of active or inactive are those of the source. No cut-off for these calls is given here.

Series [1] is described as follows: Potency of the drug was evaluated by comparison with Lidocain; potency = ED50 of Lidocaine /ED50 of compound. It is filed as functional.
The nature of series [2]: Ratio of LD50 to ED50 evaluated for its antiarrhythmic potency. In kind it is functional, Heart.
The subject of series [3] is Mus musculus. Briefly: Antiarrhythmic activity evaluated in mouse after subcutaneous administration. In kind it is functional. To be noted: Heart, sc. In short, it runs like this: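 Male DDY mice (18-22 g), groups of 10, dosed s.c. at 0.1 mL/10 g body weight, three to four doses per compound. ED50 (dose protecting 50% from fibrillation) by Litchfield-Wilcoxon, with 95% confidence limits.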

Series [4] in a line: Acute toxicity was determined in mice. It is filed as organism-based. Particulars: mouse, in vivo.
The subject of series [5] is Mus musculus. Briefly: Antiarrhythmic activity evaluated in mouse after subcutaneous administration; No effect. Particulars: Heart. It is filed as functional, organism-based.
Series [6] can be described thus: Potency of the drug was evaluated by comparison with Lidocain; potency = ED50 of Lidocaine /ED50 of compound. It is filed as functional.

In series [1], `Cc1ccc(NC(=O)CC23CCCN2CCC3)cc1C` gave a Potency of 0.47. Moreover, in series [2], the Ratio is 7.36.
As for `COc1cccc(NC(=O)CC23CCCN2CCC3)c1`, the ED40 in the series with Mus musculus [3] stood at 100 mg/kg.
Regarding `COc1ccc(NC(=O)CC23CCCN2CCC3)cc1`, the Potency in series [1] was 0.6. Moreover, the Ratio in series [2] worked out at 4.8.
`COc1ccc(OC)c(NC(=O)CC23CCCN2CCC3)c1` returned a Potency in series [1] of 0.44. The Ratio in series [2] is 2.26.
Take `Cc1ccccc1NC(=O)CC12CCCN1CCC2`: the ED40 with Mus musculus [3] was 100 mg/kg.
As to `Cc1cccc(C)c1NC(=O)C12CCCN1CCC2`, in series [4], the LD50 came out at 603 mg/kg. Also, in the series with Mus musculus [3], the ED20 stood at 100 mg/kg.
With `CCc1cccc(CC)c1NC(=O)CC12CCCN1CCC2`, the Potency in series [1] was 1.41. In addition, the Ratio in series [2] is given as 9.93.
Consider `Cc1cccc(NC(=O)CC23CCCN2CCC3)c1C`, for which the Potency in series [1] is 0.56. Also, in series [2], the Ratio turned out to be 7.33.
Turning to `CCN(CC)CC(=O)Nc1c(C)cccc1C` [LIDOCAINE], the Potency in series [1] came out at 1. Also, the 50% effect level in the series with Mus musculus [3] (ED50) was put at a dose of 29 mg/kg.
In series [1], `O=C(CC12CCCN1CCC2)Nc1ccccc1Br` had a Potency of 0.76. For the same compound, the Ratio in series [2] came out at 7.54.
With `O=C(CC12CCCN1CCC2)Nc1ccccc1`, in the series on Mus musculus [5], the ED50 entry is “inactive”.
The compound `Cc1cc(C)cc(NC(=O)CC23CCCN2CCC3)c1` had a Potency in series [1] of 0.69. Also, the Ratio in series [2] was found to be 6.83.
In the series with Mus musculus [3], `COc1ccccc1NC(=O)CC12CCCN1CCC2` came in with an ED40 of 100 mg/kg.
Take `Cc1ccc(NC(=O)CC23CCCN2CCC3)cc1`: the ED20 with Mus musculus [3] turned out to be 100 mg/kg.
Same read-out and setting: for `O=C(CC12CCCN1CCC2)Nc1c(Cl)cccc1Cl` the value was 100 mg/kg.
In series [1], `Cc1cc(C)c(NC(=O)CC23CCCN2CCC3)c(C)c1` came in with a Potency of 1.22. For the same compound, in series [2], the Ratio is recorded as 9.09.
Regarding `Cc1ccc(C)c(NC(=O)CC23CCCN2CCC3)c1`, the Potency in series [1] was found to be 0.5. Also, in series [2], the Ratio amounted to 5.56.
As for `Nc1ccccc1NC(=O)CC12CCCN1CCC2`, in the series on Mus musculus [3], it took a dose of 100 mg/kg to reach the 50% effect level (ED50). Besides, the Ratio in series [2] turned out to be 6.33. The compound also had a Potency in series [6] of 0.9.
In series [4], `Nc1ccc(NC(=O)CC23CCCN2CCC3)cc1` yielded an LD50 of 12 mg/kg.
For `O=C(CC12CCCN1CCC2)Nc1ccccc1Cl`, the ED20 in the series on Mus musculus [3] amounted to 100 mg/kg.
With `Cc1cccc(C)c1NC(=O)CC12CCCN1CCC2`, the Potency in series [1] is 1.51.
